The conditions of data set [1]: above the CMC, previous studies; ref [16–18]; cited from earlier work.
The conditions of data set [2]: ref [19], cited from earlier work.
Data set [3] is described as follows: Particle size analysis of micelles by dynamic light scattering. Particulars: in water, DLS. In kind it is physicochemical. In outline: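 Carrier glycoside alone or the solid dispersion powder was dispersed in deionised water and sonicated for 2 min. Volumetric size distribution was measured by dynamic light scattering, and the mean size was taken from 3 replicates.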

The nature of data set [4]: Apparent solubility measurement in deionised water. In kind it is physicochemical. Particulars: 37 °C, thermodynamic from solid. In a few lines: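 Excess crystalline test compound or its 1:10 solid dispersion was shaken in deionised water at 50 strokes/min and 37 °C for 24 h, then filtered (0.45 µm). Concentration was measured by HPLC: C18 column, 2% glacial acetic acid:methanol (23:77 v/v) at 1 mL/min, detection at 424 nm. Measured in triplicate.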

Data set [5] can be described thus: Dissolution test in pH 1.2 and pH 6.8 buffers with 0.2% Tween 80. In kind it is physicochemical. Particulars: 0.2% Tween 80, 37 °C. In a few lines:
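Crystalline compound or solid dispersion, each equivalent to 2 mg test compound, was stirred at 50 rpm and 37 °C in 100 mL phosphate buffer (pH 1.2 or pH 6.8, each with 0.2% Tween 80). Samples were taken at 5, 10, 20, 30, 60, 120, 180, 240 and 300 min, with medium replaced at 37 °C. Samples were filtered (0.45 µm) and analysed by the 424 nm HPLC method.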

Results on four molecules are retold here after PMC9968502 (International Journal of Nanomedicine, 2023).

Converted amounts (≈) assume the structure as drawn.

Usually solubility stands for the dissolved amount per volume that the medium holds.

For α-Glucosyl Stevia [Stevia-G], the Aggregation number in data set [1] was 12.
On to `COc1cc(C2Oc3cc([C@H]4Oc5cc(O)cc(O)c5C(=O)[C@@H]4O)ccc3OC2CO)ccc1O` (stereo partly drawn) [silybin], for which the “Fold increment of silybin water solubility by Mog-V” value in data set [2] was 2000 fold. Further, in data set [2] (silybin alone), the “Water solubility of silybin” value is 1 µg/mL. Also, the “Water solubility of silybin with Mog-V” value in data set [2] (solid dispersion of silybin in Mog-V dissolved in water) was 2000 µg/mL.
For the molecule `COc1cc(/C=C/C(=O)CC(=O)/C=C/c2ccc(O)c(OC)c2)ccc1O` [CUR, Curcumin], the “Micelle size (diameter)” value in data set [3] is ~ 154 nm. For the same molecule, in data set [4], the solubility at 24 h was found to be 0.25 µg/mL (≈ 0.679 µM). Besides, in data set [5] (pH 1.2 buffer, in 300 min), the CUR released is reported as 22%. In addition, in data set [5] (pH 6.8 buffer), the “Dissolution rate (in words)” value is “slow dissolution rate”.
For α-Glycosyl Rutin [Rutin-G], in data set [1], the Aggregation number is given as 4.
